Columns and labels:
[1] = Half life in human serum by HPLC analysis; assay type: ADME, cell-free
Method in brief: (§1)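 Radioiodinated guanidines were incubated in mouse, human or pig serum and analyzed by radio-HPLC on a C18 column at 0.8 mL/min. The gradient was 0–95% CH3CN over 50 min, then 95% for 20 min. Intact compound was fitted to monoexponential degradation to give half-life. Values are average ± std err.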

[2] = Stability in human serum assessed as intact compound level after 60 mins by HPLC analysis; assay type: ADME, cell-free; details: read-out: Stability; method in brief: as §1
[3] = Stability in human SK-N-SH cells assessed as parent compound level after 24 hrs by HPLC analysis; assay type: ADME, cell-based; details: read-out: Stability
Method in brief: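 The compound was incubated 24 h in cell culture medium without cells or with SK-N-SH cells. Intact compound and 125IUdR catabolite were quantified by radio-HPLC on a C18 column at 0.8 mL/min, with a 0–95% CH3CN gradient over 50 min and 95% for 20 min.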

[4] = Half life in pig serum by HPLC analysis; assay type: ADME, cell-free, Sus scrofa; method in brief: as §1
[5] = Drug uptake in human SK-N-SH cells assessed as level of 125I-incorporation into DNA after 1 hr and followed by compound washout with non-radioactive medium/PBS and measured immediately by gamma counting method relative to control; assay type: ADME, cell-based
Method in brief: (§2)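 SK-N-SH cells exposed to the 125I-labelled guanidine for 1 h, then washed with nonradioactive medium and PBS. Cells were either processed at once (1 h) or given fresh nonradioactive medium and returned to the incubator for 23 h (24 h). Subcellular fractions (cytoplasm, DNA) were counted by γ-counter. Values are mean and SD, n ≥ 3.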

[6] = Drug uptake in human SK-N-SH cells assessed as level of 125I-incorporation into DNA incubated 1 hr followed by compound washout with non-radioactive medium/PBS and measured after 23 hrs by gamma counting method relative to control; assay type: ADME, cell-based; method in brief: as §2
[7] = Drug uptake in human BE(2)-C cells assessed as level of 125I-incorporation into DNA after 1 hr and followed by compound washout with non-radioactive medium/PBS and measured immediately by gamma counting method relative to control; assay type: ADME, cell-based
Method in brief: (§3)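 BE(2)-C cells were treated with radioiodinated guanidine for 1 h, washed with nonradioactive medium and PBS. They were processed immediately or returned to the incubator for a further 23 h. 125I in the DNA fraction was gamma-counted. Values are average (n ≥ 3) ± SD.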

[8] = Drug uptake in human BE(2)-C cells assessed as level of 125I-incorporation into DNA incubated 1 hr followed by compound washout with non-radioactive medium/PBS and measured after 23 hrs by gamma counting method relative to control; assay type: ADME, cell-based; method in brief: as §3
[9] = molecular target: T1, Sodium-dependent noradrenaline transporter (Homo sapiens, UniProt P23975); experiment: Substrate activity at NET in human SK-N-SH cells assessed as inhibition of drug uptake by measuring MIBG IC50 incubated for 1 hr in presence of nonradioactive MIBG by gamma counting method; assay type: cell-based
Method in brief: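 Exponentially growing SK-N-SH monolayers (endogenous NET) were exposed for 1 h to 125I-labelled guanidine plus nonradioactive MIBG over a range of concentrations. Cell-associated 125I was counted in a γ-counter, and the MIBG IC50 was estimated.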

[10] = molecular target: T1, Sodium-dependent noradrenaline transporter; experiment: Substrate activity at NET in human BE(2)-C cells assessed as inhibition of drug uptake by measuring MIBG IC50 incubated for 1 hr in presence of nonradioactive MIBG at 37 degC by filtration based gamma counting method; assay type: cell-based
[11] = molecular target: T1, Sodium-dependent noradrenaline transporter; experiment: Substrate activity at NET in human BE(2)-C cells assessed as inhibition of drug uptake by measuring MIBG IC50 incubated for 1 hr in presence of nonradioactive MIBG at 4 degC by filtration based gamma counting method; assay type: cell-based
SK-N-SH [12] = experiment: Anticlonogenic activity against human SK-N-SH cells assessed as inhibition of reproductive integrity at 35 kBq/mL after 14 days by crystal violet staining based assay relative to control; assay type: functional; parameters: scale not given: the % may be the effect or the level left
Method in brief: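 SK-N-SH cells exposed to 125I guanidine for 24 h, then harvested, replated at 500 live cells/flask and grown in nonradioactive medium for 14 days (up to 21 days at the highest levels). Colonies were stained with crystal violet and counted. Values are average (n ≥ 3) ± SD.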

BE(2)-C [13] = experiment: Antiproliferative activity against human BE(2)-C cells assessed as intracellular concentration of 125I required to show 63% inhibition after 1 hr; assay type: cell-based
Method in brief: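 BE(2)-C cells were treated for 1 h with several IDG concentrations, washed extensively, harvested with trypsin and replated for clonogenic assay. Cellular 125I uptake was measured per cell. D37 (63% kill) was estimated from survival versus extracellular concentration or intracellular content (mBq/cell). Values are average (std error).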

[14] = Drug level in human SK-N-SH cells DNA at 40 +/- 0.5 kBq/mL after 24 hrs by gamma counting method relative to control; assay type: ADME, cell-based
Method in brief: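 SK-N-SH cells were exposed 1 h to 125I compound (≈39–40 kBq/mL), then washed with nonradioactive medium and PBS. Cells were processed immediately (1 h) or re-incubated in fresh medium for 23 h (24 h). Cytoplasmic, nuclear and DNA fractions were gamma-counted.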

SK-N-SH [15] = experiment: Anticlonogenic activity against human SK-N-SH cells assessed as number of colonies at 40 +/- 0.5 kBq/mL kBq/mL after 24 hr by crystal violet staining based assay; assay type: functional
Method in brief: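 SK-N-SH cells exposed for 1 h to 125I-MIBG (39.3 ± 0.3 kBq/mL extracellular) or IDG (40 ± 0.5 kBq/mL). For the 1 h group, cells were washed with nonradioactive medium and PBS, harvested with trypsin and replated for the clonogenic assay. For the 24 h group, cells were washed, given fresh nonradioactive medium and incubated a further 23 h before plating. Colonies were counted.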

[16] = Ratio of tumor to blood concentration in NCR nu/nu mouse xenografted with human BE(2)-C cells at 0.33 +/- 0.05 MBq administered intratumorally after 24 hrs by gamma counting method; assay type: ADME, tissue-based; details: tumour, other
Method in brief: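 Athymic Ncr nu/nu female and male mice bearing subcutaneous BE(2)-C xenografts received intratumor injections of the 125I agent. Tissues, tumor and blood were collected at 24 h and counted for radioactivity, expressed as %ID/g. Tumor-to-blood ratios were derived.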

BE(2)-C [17] = experiment: Antitumor activity against human BE(2)-C cells xenografted with NCR nu/nu mouse assessed as tumor volume at 8.4 +/- 0.3 mBq administered intratumorally after 1 day (reference value: 0.39 +/- 0.15 cm3); assay type: functional
Method in brief: (§4)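 Athymic Ncr nu/nu female and male mice bearing subcutaneous BE(2)-C xenografts were randomized by lottery into untreated control and treatment groups. Treatment was a single intratumor injection of 8.4 ± 0.3 MBq/mouse. Tumor volumes were followed to day 7 (controls) or day 14. Doubling times were calculated from day 0 to 7 and day 0 to 14. Values are average ± std err.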

BE(2)-C [18] = experiment: Antitumor activity against human BE(2)-C cells xenografted with NCR nu/nu mouse assessed as doubling time at 8.4 +/- 0.3 mBq administered intratumorally measured up to 7 days (reference value: 2.4 days); assay type: functional; method in brief: as §4
BE(2)-C [19] = experiment: Antitumor activity against human BE(2)-C cells xenografted with NCR nu/nu mouse assessed as doubling time at 8.4 +/- 0.3 mBq administered intratumorally measured up to 14 days; assay type: functional; method in brief: as §4
BE(2)-C [20] = experiment: Antitumor activity against human BE(2)-C cells xenografted with NCR nu/nu mouse assessed as tumor volume at 8.4 +/- 0.3 mBq administered intratumorally after 7 days; assay type: functional; method in brief: as §4
[21] = Dissociation constant, pKa of compound; assay type: physicochemical

T1 sequence (P23975 whole entry): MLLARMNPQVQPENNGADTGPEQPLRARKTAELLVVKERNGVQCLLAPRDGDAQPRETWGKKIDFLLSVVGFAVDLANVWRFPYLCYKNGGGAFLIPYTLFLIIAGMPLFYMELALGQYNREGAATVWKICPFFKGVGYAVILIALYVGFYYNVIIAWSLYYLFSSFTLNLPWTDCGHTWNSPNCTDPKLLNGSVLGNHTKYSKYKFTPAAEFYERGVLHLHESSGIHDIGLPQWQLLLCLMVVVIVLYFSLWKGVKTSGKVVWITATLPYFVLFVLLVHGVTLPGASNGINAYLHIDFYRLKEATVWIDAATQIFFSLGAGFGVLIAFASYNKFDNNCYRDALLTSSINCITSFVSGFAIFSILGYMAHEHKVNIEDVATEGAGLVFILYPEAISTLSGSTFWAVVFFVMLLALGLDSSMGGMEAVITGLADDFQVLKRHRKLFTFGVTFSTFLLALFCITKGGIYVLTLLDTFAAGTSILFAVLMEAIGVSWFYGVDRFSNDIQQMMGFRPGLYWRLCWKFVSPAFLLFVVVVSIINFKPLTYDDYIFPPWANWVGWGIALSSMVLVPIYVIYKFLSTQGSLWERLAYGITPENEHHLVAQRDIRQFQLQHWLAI

half-life [1]: 2.28 h
remaining at 1 h [2]: 62.4%
remaining at 24 h [3]: 33%
half-life [4]: 3.59 h
Drug uptake [5]: 81%
Drug uptake [6]: > 97%
Drug uptake [7]: 93%
Drug uptake [8]: 99%
IC50 [9]: 76.2 µM
IC50 [10]: 28.7 µM
IC50 [11]: 23.9 µM
Drug uptake [14]: > 97%
Ratio [16]: 161
pKa [21]: 12.1
Compound: N=C(N)NCCCCCC(=O)O[C@H]1C[C@H](n2cc([125I])c(=O)[nH]c2=O)O[C@@H]1CO
Activity (SK-N-SH [12]): >90%
Activity (BE(2)-C [13]): 0.91 mBq
Activity (SK-N-SH [15]): 97
Activity (BE(2)-C [17]): 0.42 cm3
Time (BE(2)-C [18]): 14.9 days
Time (BE(2)-C [19]): 5.3 days
Activity (BE(2)-C [20]): 0.54 cm3
